Laboratory results published in ChEMBL document CHEMBL1129436, “Novel peptidyl alpha-keto amide inhibitors of calpains and other cysteine proteases” (J Med Chem, 1996).

Columns and labels:
[1] = target: T1, Calpain-1 catalytic subunit (Homo sapiens, UniProt P07384); assay: Inhibition of the cysteine protease human Calpain 1
T1 sequence (P07384 whole entry): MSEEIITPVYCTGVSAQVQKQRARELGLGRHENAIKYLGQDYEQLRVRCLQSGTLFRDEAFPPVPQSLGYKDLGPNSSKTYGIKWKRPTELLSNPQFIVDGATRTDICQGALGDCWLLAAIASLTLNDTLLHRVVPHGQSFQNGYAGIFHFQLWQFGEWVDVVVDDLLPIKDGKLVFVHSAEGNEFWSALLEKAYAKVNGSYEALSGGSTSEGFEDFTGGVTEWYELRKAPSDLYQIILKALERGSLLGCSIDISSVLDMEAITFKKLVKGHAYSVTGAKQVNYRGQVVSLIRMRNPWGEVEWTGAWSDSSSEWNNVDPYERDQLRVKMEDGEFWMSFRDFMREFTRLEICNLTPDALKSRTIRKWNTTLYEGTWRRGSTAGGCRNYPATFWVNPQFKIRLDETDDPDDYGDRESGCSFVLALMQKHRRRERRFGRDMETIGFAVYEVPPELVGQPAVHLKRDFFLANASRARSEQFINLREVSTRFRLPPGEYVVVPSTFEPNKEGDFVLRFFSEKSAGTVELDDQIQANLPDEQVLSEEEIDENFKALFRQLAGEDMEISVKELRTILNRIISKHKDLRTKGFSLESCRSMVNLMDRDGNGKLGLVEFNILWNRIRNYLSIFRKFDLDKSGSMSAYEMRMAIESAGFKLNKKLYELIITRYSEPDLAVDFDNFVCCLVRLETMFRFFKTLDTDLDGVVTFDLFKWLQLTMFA
Outline: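 Calpain assay in 25 mM Tris, pH 8.0, with 10 mM CaCl₂ and 5% DMSO. […] hydrolysis was read as initial velocity (t = 30-60 s) after a 30 s delay, at room temperature. Five or more inhibitor concentrations (not above 2 × K_obs) were used at two fixed substrate levels. Ki came from Dixon plots (1/v vs I) averaged over triplicates.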

Cathepsin B [2] = target: Cathepsin B (Bos taurus, UniProt P07688); assay: Inhibition of bovine cathepsin B
Outline: (§1)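 Bovine or human cathepsin B, assayed in 20 mM sodium acetate, pH 5.2, with 0.5 mM dithiothreitol and 2% DMSO. The two enzyme sources were used interchangeably. Ki was taken from Dixon plots, with triplicate assays plotted as 1/v versus inhibitor concentration.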

Cathepsin B [3] = target: Cathepsin B (Homo sapiens, UniProt P07858); assay: Inhibition of human cathepsin B; outline: as §1
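For IC in this document: measured as membrane permeability of platelets.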

Ki [1] [nM] | Ki (Cathepsin B [2]) [nM] | Ki (Cathepsin B [3]) [nM] | Compound | IC (Rattus norvegicus) [µM]
5000 | 550 | – | CCNC(=O)C(=O)C(CC)NC(=O)C(CC(C)C)NC(=O)C(c1ccccc1)c1ccccc1 (stereo unspecified) | –
200 | 2100 | – | CC(C)CC(NC(=O)OCc1ccccc1)C(=O)NC(Cc1ccccc1)C(=O)C(=O)NCC(O)c1ccc(Oc2ccccc2)cc1 (stereo unspecified) | –
220 | – | 4500 | CC(C)CC(NC(=O)OCc1ccccc1)C(=O)NC(Cc1ccccc1)C(=O)C(=O)NCCCN1CCc2ccccc2C1 (stereo unspecified) | –
480 | 20000 | – | CC(C)CC(NC(=O)OCc1ccccc1)C(=O)NC(Cc1ccccc1)C(=O)C(=O)NCC(O)c1ccc(OCc2ccccc2)c(OCc2ccccc2)c1 (stereo unspecified) | –
130 | 450 | – | CCC(NC(=O)C(CC(C)C)NC(=O)OCc1ccccc1)C(=O)C(=O)NCc1ccc2ccccc2n1 (stereo unspecified) | –
1900 | 220 | – | CCNC(=O)C(=O)C(CC)NC(=O)C(CC(C)C)NC(=O)CCc1ccccc1 (stereo unspecified) | –
330 | 72 | – | CCC(NC(=O)C(CC(C)C)NC(=O)OCc1ccccc1)C(=O)C(=O)NCC(O)c1ccc(N(C)C)cc1 (stereo unspecified) | –
32000 | 1700 | – | CCC(NC(=O)C(CC(C)C)NC(=O)OCc1ccccc1)C(=O)C(=O)NCc1nc2c(c(=O)n(C)c(=O)n2C)n1C (stereo unspecified) | –
620 | 310 | – | CC(C)CC(NC(=O)OCc1ccccc1)C(=O)NC(Cc1ccccc1)C(=O)C(=O)NCC(O)c1ccc(N(C)C)cc1 (stereo unspecified) | –
700 | 210 | – | CC(C)CC(NC(=O)OCc1ccccc1)C(=O)NC(Cc1ccccc1)C(=O)C(=O)NCC(O)c1c(F)c(F)c(F)c(F)c1F (stereo unspecified) | –
300 | – | 350 | CCNC(=O)C(=O)C(CC)NC(=O)C(CC(C)C)NC(=O)Cc1cccc2ccccc12 (stereo unspecified) | –
100 | 210 | – | CCC(NC(=O)C(CC(C)C)NC(=O)OCc1ccccc1)C(=O)C(=O)NCC(O)c1ccc(Oc2ccccc2)cc1 (stereo unspecified) | –
1300 | 880 | – | CCNC(=O)C(=O)C(CC)NC(=O)C(CC(C)C)NC(=O)c1cccnc1 (stereo unspecified) | –
270 | 100 | – | CCC(NC(=O)C(CC(C)C)NC(=O)OCc1ccccc1)C(=O)C(=O)NCC(O)c1cccc(Oc2ccc(Cl)c(Cl)c2)c1 (stereo unspecified) | –
760 | – | 3800 | CC(C)CC(NC(=O)C(c1ccccc1)c1ccccc1)C(=O)NC(Cc1ccccc1)C(=O)C(=O)NCCCN1CCOCC1 (stereo unspecified) | –
280 | 330 | – | CCC(NC(=O)C(CC(C)C)NC(=O)OCc1ccccc1)C(=O)C(=O)NC (stereo unspecified) | –
350 | 220 | – | CCNC(=O)C(=O)C(CC)NC(=O)C(CC(C)C)NC(=O)c1nccc2ccccc12 (stereo unspecified) | –
350 | 570 | – | CNC(=O)C(=O)C(Cc1ccccc1)NC(=O)C(CC(C)C)NC(=O)OCc1ccccc1 (stereo unspecified) | –
80 | 110 | – | CCC(NC(=O)C(CC(C)C)NC(=O)OCc1ccccc1)C(=O)C(=O)NCC(O)c1ccc(OCc2ccccc2)cc1 (stereo unspecified) | –
850 | 1200 | – | CCNC(=O)C(=O)C(CC)NC(=O)C(CC(C)C)NC(=O)c1ccco1 (stereo unspecified) | –

Ki [1] [nM] | Ki (Cathepsin B [2]) [nM] | Ki (Cathepsin B [3]) [nM] | Compound | IC (Rattus norvegicus) [µM]
310 | – | 8000 | CCC(NC(=O)C(CC(C)C)NC(=O)OCc1ccccc1)C(=O)C(=O)NCCCN1CCc2ccccc2C1 (stereo unspecified) | –
350 | 110 | – | CCC(NC(=O)C(CC(C)C)NC(=O)OCc1ccccc1)C(=O)C(=O)NCC(O)c1cccc(C(F)(F)F)c1 (stereo unspecified) | –
180 | 120 | – | CC(C)CC(NC(=O)OCc1ccccc1)C(=O)NC(Cc1ccccc1)C(=O)C(=O)NCC(O)c1cccc(Oc2cccc(C(F)(F)F)c2)c1 (stereo unspecified) | –
110 | – | 340 | CC(C)CC(NC(=O)OCc1ccccc1)C(=O)NC(Cc1ccccc1)C(=O)C(=O)NCc1ccc2ccccc2n1 (stereo unspecified) | –
110 | – | 310 | CCC(NC(=O)C(CC(C)C)NC(=O)OCc1ccccc1)C(=O)C(=O)NCCc1cccc(OC)c1 (stereo unspecified) | –
1400 | 350 | – | CCNC(=O)C(=O)C(CC)NC(=O)C(CC(C)C)NC(=O)c1cnccn1 (stereo unspecified) | –
380 | 140 | – | CC(C)CC(NC(=O)OCc1ccccc1)C(=O)NC(Cc1ccccc1)C(=O)C(=O)NCCCN1CCCc2ccccc21 (stereo unspecified) | –
10000 | 240 | – | CC(C)CC(NC(=O)C(c1ccccc1)c1ccccc1)C(=O)NC(Cc1ccccc1)C(=O)C(=O)NCC(O)c1ccccc1 (stereo unspecified) | –
50 | 150 | – | CCC(NC(=O)C(CC(C)C)NC(=O)OCc1ccccc1)C(=O)C(=O)NCC(O)c1c(F)c(F)c(F)c(F)c1F (stereo unspecified) | –
– | – | – | CCC(NC(=O)C(CC(C)C)NC(=O)C(c1ccccc1)c1ccccc1)C(=O)C(=O)NCc1ccccn1 (stereo unspecified) | 88
230 | 320 | – | CCC(NC(=O)C(CC(C)C)NC(=O)OCc1ccccc1)C(=O)C(=O)NCC(O)c1ccc(OCc2ccccc2)c(OCc2ccccc2)c1 (stereo unspecified) | –
120 | – | 440 | CCC(NC(=O)C(CC(C)C)NC(=O)OCc1ccccc1)C(=O)C(=O)NCCc1ccc(OC)cc1 (stereo unspecified) | –
900 | 120 | – | CCC(NC(=O)C(CC(C)C)NC(=O)OCc1ccccc1)C(=O)C(=O)NCC(O)c1cccc(Oc2ccccc2)c1 (stereo unspecified) | –
– | – | 1200 | CCC(NC(=O)C(CC(C)C)NC(=O)OCc1ccccc1)C(=O)C(=O)NCCc1cccn1C (stereo unspecified) | –
7800 | 3400 | – | CCCC(NC(=O)C(CC(C)C)NC(=O)OCc1ccccc1)C(=O)C(=O)NCC(O)c1ccccc1 (stereo unspecified) | –
410 | – | – | CCC(NC(=O)C(CC(C)C)NC(=O)OCc1ccccc1)C(=O)C(=O)NCCc1ccccn1 (stereo unspecified) | 70
130 | – | 630 | CCC(NC(=O)C(CC(C)C)NC(=O)OCc1ccccc1)C(=O)C(=O)NCCc1ccccc1OC (stereo unspecified) | –
70 | 300 | – | CCC(NC(=O)C(CC(C)C)NC(=O)OCc1ccccc1)C(=O)C(=O)NCC(O)c1cccc(Oc2cccc(C(F)(F)F)c2)c1 (stereo unspecified) | –
370 | 94 | – | CCC(NC(=O)C(CC(C)C)NC(=O)OCc1ccccc1)C(=O)C(=O)NCCCN1CCCc2ccccc21 (stereo unspecified) | –
800 | – | 2300 | CCC(NC(=O)C(CC(C)C)NC(=O)C(c1ccccc1)c1ccccc1)C(=O)C(=O)NCCCN1CCOCC1 (stereo unspecified) | –

Ki [1] [nM] | Ki (Cathepsin B [2]) [nM] | Ki (Cathepsin B [3]) [nM] | Compound | IC (Rattus norvegicus) [µM]
290 | – | 9900 | CCC(NC(=O)C(CC(C)C)NC(=O)OCc1ccccc1)C(=O)C(=O)NCCCn1ccnc1 (stereo unspecified) | –
– | – | – | CCCNC(=O)C(=O)C(CC)NC(=O)C(CC(C)C)NC(=O)OCc1ccccc1 (stereo unspecified) | 70
590 | 640 | – | CC(C)CC(NC(=O)OCc1ccccc1)C(=O)NC(Cc1ccccc1)C(=O)C(=O)NCC(O)c1cccc(Oc2ccc(Cl)c(Cl)c2)c1 (stereo unspecified) | –
19 | – | 750 | CCCC(NC(=O)C(CC(C)C)NC(=O)OCc1ccccc1)C(=O)C(=O)NCc1ccccn1 (stereo unspecified) | –
600 | 640 | – | CC(C)CC(NC(=O)OCc1ccccc1)C(=O)NC(Cc1ccccc1)C(=O)C(=O)NCC(O)c1cccc(Oc2ccccc2)c1 (stereo unspecified) | –
460 | 140 | – | CC(C)CC(NC(=O)OCc1ccccc1)C(=O)NC(Cc1ccccc1)C(=O)C(=O)NCC(O)c1cccc(C(F)(F)F)c1 (stereo unspecified) | –
7900 | 4300 | – | CCNC(=O)C(=O)C(CC)NC(=O)C(CC(C)C)NC(=O)N1CCOCC1 (stereo unspecified) | –
650 | – | 800 | CC(C)CC(NC(=O)OCc1ccccc1)C(=O)NC(Cc1ccccc1)C(=O)C(=O)NCc1ccccn1 (stereo unspecified) | –
240 | 120 | – | CCC(NC(=O)C(CC(C)C)NC(=O)OCc1ccccc1)C(=O)C(=O)NCC(O)c1ccc(OC)cc1 (stereo unspecified) | –
– | 380 | – | CC(C)CC(NC(=O)OCc1ccccc1)C(=O)NC(Cc1ccccc1)C(=O)C(=O)NCC(O)c1ccc(OCc2ccccc2)cc1 (stereo unspecified) | –
350 | 63 | – | CCC(NC(=O)C(CC(C)C)NC(=O)OCc1ccccc1)C(=O)C(=O)NCC(O)c1ccc2ccccc2c1 (stereo unspecified) | –
380 | 220 | – | CCC(NC(=O)C(CC(C)C)NC(=O)OCc1ccccc1)C(=O)C(=O)NCC(O)c1cc(OC)c(OC)c(OC)c1 (stereo unspecified) | –
– | 110 | – | CCOC(CNC(=O)C(=O)C(CC)NC(=O)C(CC(C)C)NC(=O)OCc1ccccc1)OCC (stereo unspecified) | –
220 | 230 | – | CC(C)CC(NC(=O)OCc1ccccc1)C(=O)NC(Cc1ccccc1)C(=O)C(=O)NCCNC(=O)CCCC[C@@H]1SC[C@@H]2NC(=O)N[C@@H]21 (stereo partly specified) | –
– | 190 | – | CCC(NC(=O)C(CC(C)C)NC(=O)OCc1ccccc1)C(=O)C(=O)NCC(OC)OC (stereo unspecified) | –
250 | – | 300 | CCC(NC(=O)C(CC(C)C)NC(=O)OCc1ccccc1)C(=O)C(=O)NCc1nccc2ccccc12 (stereo unspecified) | –
– | 96 | – | CCNC(=O)C(=O)C(CC)NC(=O)C(CC(C)C)NC(=O)c1ccc2ccccc2n1 (stereo unspecified) | –
650 | 660 | – | CCC(NC(=O)C(CC(C)C)NC(=O)OCc1ccccc1)C(=O)C(=O)NCCNC(=O)CCCC[C@@H]1SC[C@@H]2NC(=O)N[C@@H]21 (stereo partly specified) | –
120 | 63 | – | CCC(NC(=O)C(CC(C)C)NC(=O)OCc1ccccc1)C(=O)C(=O)NCC(O)c1cccc2ccccc12 (stereo unspecified) | –
